≈ marks a conversion by molar mass, not a printed value. Square brackets hold non-standard residues; d marks the D form. Peptide text beside a SMILES is read from it. Trp(5-Cl) = N[C@@H](Cc1c[nH]c2ccc(Cl)cc12)C(=O)O; dAsn(3R-OH) = NC(=O)[C@H](O)[C@@H](N)C(=O)O; aIle = CC[C@@H](C)[C@H](N)C(=O)O; Orn = NCCC[C@H](N)C(=O)O
Tests used:
Format in all cases: functional
Staphylococcus aureus [1] = test: Antibacterial activity against methicillin-resistant Staphylococcus aureus CCARM 3167 after 24 hrs by broth microdilution method; details: CCARM 3167, 24 h
Summary of the method: (§1)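 Broth microdilution in Mueller−Hinton broth. Strains grown to mid-log phase in the same medium and diluted 1000-fold, then inoculated at 10^5 cells/mL. Compounds dissolved in DMSO (final ≤0.05%) and tested as serial 2-fold dilutions; 0.05% DMSO as vehicle control. Incubated 24 h at 37 °C with growth read as absorbance at 650 nm. MIC taken as the lowest concentration completely inhibiting growth, in triplicate.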

Staphylococcus aureus [2] = test: Antibacterial activity against Staphylococcus aureus RN4220 after 24 hrs by broth microdilution method; details: RN4220, 24 h; summary of the method: as §1
Pseudomonas aeruginosa = test: Antibacterial activity against Pseudomonas aeruginosa KCTC 2004 after 24 hrs by broth microdilution method; details: KCTC 2004, 24 h
Summary of the method: (§2)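 Broth microdilution in Mueller–Hinton broth. Strains grown to mid-log phase and diluted 1000-fold in the same medium. Cells at 10^5/mL, 0.2 mL/well. Test samples prepared in DMSO (final ≤0.05%), with 0.05% DMSO as vehicle control. Serial 2-fold dilutions, 24 h at 37 °C. Growth read as absorbance at 650 nm. MIC is the lowest concentration giving complete growth inhibition, done in triplicate.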

Enterococcus faecalis = test: Antibacterial activity against Enterococcus faecalis KCTC 5191 after 24 hrs by broth microdilution method; details: KCTC 5191, 24 h; summary of the method: as §2
Staphylococcus aureus [3] = test: Antibacterial activity against quinolone-resistant Staphylococcus aureus CCARM 3505 after 24 hrs by broth microdilution method; details: CCARM 3505, 24 h; summary of the method: as §1
Bacillus subtilis = test: Antibacterial activity against Bacillus subtilis KCTC 1021 after 24 hrs by broth microdilution method; details: KCTC 1021, 24 h; summary of the method: as §2
Escherichia coli = test: Antibacterial activity against Escherichia coli CCARM 1356 after 24 hrs by broth microdilution method; details: CCARM 1356, 24 h; summary of the method: as §2
Streptococcus pneumoniae = test: Antibacterial activity against Streptococcus pneumoniae KCTC 5412 after 24 hrs by broth microdilution method; details: KCTC 5412, 24 h
Summary of the method: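 Broth microdilution with cells grown in Todd–Hewitt medium instead of Mueller–Hinton broth. Cells at 10^5/mL, 0.2 mL/well. Test samples prepared in DMSO (final ≤0.05%), with 0.05% DMSO as vehicle control. Serial 2-fold dilutions, 24 h at 37 °C. Growth read as absorbance at 650 nm. MIC is the lowest concentration giving complete growth inhibition, done in triplicate.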

Compound | MIC (Staphylococcus aureus [1]) [µg/mL] | MIC (Staphylococcus aureus [2]) [µg/mL] | MIC (Pseudomonas aeruginosa) [µg/mL] | MIC (Enterococcus faecalis) [µg/mL] | MIC (Staphylococcus aureus [3]) [µg/mL] | MIC (Bacillus subtilis) [µg/mL] | MIC (Escherichia coli) [µg/mL] | MIC (Streptococcus pneumoniae) [µg/mL]
CC[C@@H](C)[C@@H]1NC(=O)[C@@H](CCC(C)C)NC(=O)[C@@H](C(C)C)NC(=O)[C@H](Cc2c[nH]c3ccc(Cl)cc23)NC(=O)[C@@H]([C@@H](O)C(N)=O)NC(=O)[C@H](CCCN)NC1=O | 16 (≈ 19.9 µM) | 16 (≈ 19.9 µM) | 128 (≈ 159 µM) | 8 (≈ 9.95 µM) | 8 (≈ 9.95 µM) | 8 (≈ 9.95 µM) | 128 (≈ 159 µM) | 16 (≈ 19.9 µM)
CC[C@@H](C)[C@@H]1NC(=O)[C@@H](CC(C)C)NC(=O)[C@@H](C(C)C)NC(=O)[C@H](Cc2c[nH]c3ccc(Cl)cc23)NC(=O)[C@@H]([C@@H](O)C(N)=O)NC(=O)[C@H](CCCN)NC1=O (cyclo([Orn][dAsn(3R-OH)][Trp(5-Cl)][dV][dL][aIle])) | 32 (≈ 40.5 µM) | 16 (≈ 20.2 µM) | 128 (≈ 162 µM) | 8 (≈ 10.1 µM) | 16 (≈ 20.2 µM) | 8 (≈ 10.1 µM) | 64 (≈ 81 µM) | 8 (≈ 10.1 µM)
O=C(O)c1cn(C2CC2)c2cc(N3CCNCC3)c(F)cc2c1=O [CIPROFLOXACIN] | 4 (≈ 12.1 µM) |  |  | 1 (≈ 3.02 µM) | 32 (≈ 96.6 µM) | 0.015 (≈ 0.0453 µM) | 64 (≈ 193 µM) | 

Reference: ChEMBL document CHEMBL4130534, “Genomics-Driven Discovery of Chlorinated Cyclic Hexapeptides Ulleungmycins A and B from a Streptomyces Species” (2017)
